Assay results taken from ChEMBL document CHEMBL4387707, “Structure-Activity Relationships for Itraconazole-Based Triazolone Analogues as Hedgehog Pathway Inhibitors” (J Med Chem, 2019).
pIC50: −log10 of the molar value. Converted amounts (≈) assume the structure as drawn. The source made the active and inactive calls. The calls are words filed in the database; no cut-off is given here.

Molecular target: Voltage-gated inwardly rectifying potassium channel KCNH2 (Homo sapiens, UniProt Q12809)
Assay: Inhibition of human ERG
Conditions: not given

Sequence of Voltage-gated inwardly rectifying potassium channel KCNH2 (Q12809 whole entry): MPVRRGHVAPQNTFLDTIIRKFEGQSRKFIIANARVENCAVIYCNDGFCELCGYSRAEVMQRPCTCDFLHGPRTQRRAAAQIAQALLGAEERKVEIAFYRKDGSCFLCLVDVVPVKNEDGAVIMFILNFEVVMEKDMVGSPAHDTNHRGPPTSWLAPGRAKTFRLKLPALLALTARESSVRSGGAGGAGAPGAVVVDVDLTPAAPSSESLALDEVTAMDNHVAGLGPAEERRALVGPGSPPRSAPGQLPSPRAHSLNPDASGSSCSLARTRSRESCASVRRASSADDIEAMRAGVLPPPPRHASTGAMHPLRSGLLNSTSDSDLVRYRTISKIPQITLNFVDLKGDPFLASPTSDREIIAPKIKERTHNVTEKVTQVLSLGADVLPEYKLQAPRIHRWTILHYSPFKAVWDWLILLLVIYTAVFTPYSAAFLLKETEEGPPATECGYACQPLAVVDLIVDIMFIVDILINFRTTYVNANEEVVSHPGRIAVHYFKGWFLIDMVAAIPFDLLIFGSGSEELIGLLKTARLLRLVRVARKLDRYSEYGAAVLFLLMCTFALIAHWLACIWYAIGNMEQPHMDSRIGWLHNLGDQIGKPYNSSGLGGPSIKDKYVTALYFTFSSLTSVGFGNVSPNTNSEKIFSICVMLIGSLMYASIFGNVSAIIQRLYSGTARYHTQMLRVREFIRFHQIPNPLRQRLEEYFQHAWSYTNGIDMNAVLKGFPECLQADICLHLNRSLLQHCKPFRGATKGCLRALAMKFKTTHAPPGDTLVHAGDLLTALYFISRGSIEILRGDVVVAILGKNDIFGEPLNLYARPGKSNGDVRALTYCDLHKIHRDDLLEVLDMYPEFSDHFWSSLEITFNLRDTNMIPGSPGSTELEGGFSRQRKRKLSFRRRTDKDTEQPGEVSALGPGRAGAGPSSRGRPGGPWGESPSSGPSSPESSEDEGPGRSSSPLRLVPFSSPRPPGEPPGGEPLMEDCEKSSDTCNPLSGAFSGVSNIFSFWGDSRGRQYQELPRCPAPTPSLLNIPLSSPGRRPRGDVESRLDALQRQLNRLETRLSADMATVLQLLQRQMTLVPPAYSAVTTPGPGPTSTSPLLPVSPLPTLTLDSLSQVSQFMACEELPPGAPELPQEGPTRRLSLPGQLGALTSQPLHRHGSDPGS

SMILES	inhibition (INH)
C[C@@]1(c2ccc(Cl)cc2Cl)OC[C@@H](COc2ccc(N3CCN(c4ccc(NC(=O)NN)cc4)CC3)cc2)O1	2.2%
CCC(C)n1ncn(-c2ccc(N3CCN(c4ccc(OCC5COC(Cn6cncn6)(c6ccc(Cl)cc6Cl)O5)cc4)CC3)cc2)c1=O (configuration not stated) [ITRACONAZOLE]	< 1%
C[C@]1(c2ccc(Cl)cc2Cl)OC[C@@H](COc2ccc(N3CCN(c4ccc(NC(=O)c5cccc(O)c5)cc4)CC3)cc2)O1	< 1%
C[C@@]1(c2ccc(Cl)cc2Cl)OC[C@@H](COc2ccc(N3CCN(c4ccc(NC(=O)c5cccc(O)c5)cc4)CC3)cc2)O1	1.2%
CC(=O)c1cccc(C(=O)Nc2ccc(N3CCN(c4ccc(OC[C@@H]5CO[C@](C)(c6ccc(Cl)cc6Cl)O5)cc4)CC3)cc2)c1	< 1%
C[C@]1(c2ccc(Cl)cc2Cl)OC[C@@H](COc2ccc(N3CCN(c4ccc(NC(=O)c5cccnc5)cc4)CC3)cc2)O1	< 1%

Molecular target: Protein smoothened (Mus musculus, UniProt P56726)
Assay: Inhibition of smo-mediated hedgehog signaling pathway in mouse ASZ001 cells assessed as decrease in Gli1 mRNA expression after 48 hrs by qPCR method
Type: cell-based
Conditions: not given
Outline: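 Gli1 mRNA measured by qPCR after 48 h incubation with compound, normalized to actin as internal control. Concentrations judged cytotoxic (by visual assessment and/or a significant drop in actin expression) were excluded from analysis. IC50 given as mean ± SEM of at least two separate experiments, each in triplicate.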

Sequence of Protein smoothened (P56726 whole entry): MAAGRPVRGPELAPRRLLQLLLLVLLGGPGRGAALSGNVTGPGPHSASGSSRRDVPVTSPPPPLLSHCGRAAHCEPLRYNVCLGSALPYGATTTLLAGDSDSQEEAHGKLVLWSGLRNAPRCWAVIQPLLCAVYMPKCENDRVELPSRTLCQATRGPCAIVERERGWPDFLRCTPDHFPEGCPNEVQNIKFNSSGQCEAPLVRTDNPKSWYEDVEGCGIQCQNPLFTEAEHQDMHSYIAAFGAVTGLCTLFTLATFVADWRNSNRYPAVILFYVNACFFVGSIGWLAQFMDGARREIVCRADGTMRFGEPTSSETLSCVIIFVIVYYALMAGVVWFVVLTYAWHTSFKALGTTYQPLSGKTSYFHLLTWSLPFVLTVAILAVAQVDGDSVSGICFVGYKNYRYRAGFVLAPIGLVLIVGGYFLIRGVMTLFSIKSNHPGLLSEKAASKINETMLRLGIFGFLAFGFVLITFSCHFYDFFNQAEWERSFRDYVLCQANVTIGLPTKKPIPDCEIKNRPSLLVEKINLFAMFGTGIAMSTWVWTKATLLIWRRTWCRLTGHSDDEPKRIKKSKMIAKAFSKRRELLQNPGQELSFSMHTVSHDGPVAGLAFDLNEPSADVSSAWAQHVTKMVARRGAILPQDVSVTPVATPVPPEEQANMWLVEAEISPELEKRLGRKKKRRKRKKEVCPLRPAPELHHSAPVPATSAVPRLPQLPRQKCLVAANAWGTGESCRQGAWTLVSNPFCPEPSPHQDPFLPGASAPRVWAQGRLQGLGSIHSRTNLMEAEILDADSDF

SMILES	pIC50
C[C@@]1(c2ccc(Cl)cc2Cl)OC[C@@H](COc2ccc(N3CCN(c4ccc([N+](=O)[O-])cc4)CC3)cc2)O1	6.51
C[C@]1(c2ccc(Cl)cc2Cl)OC[C@@H](COc2ccc(N3CCN(c4ccc(NC(=O)c5ccccc5O)cc4)CC3)cc2)O1	5.66
C[C@]1(c2ccc(Cl)cc2Cl)OC[C@@H](COc2ccc(N3CCN(c4ccc(NC(=O)c5cccc(Cl)c5)cc4)CC3)cc2)O1	< 5.00
C[C@@]1(c2ccc(Cl)cc2Cl)OC[C@@H](COc2ccc(N3CCN(c4ccc(N)cc4)CC3)cc2)O1	6.04
C[C@@]1(c2ccc(Cl)cc2Cl)OC[C@@H](COc2ccc(N3CCN(c4ccc(NC(=O)c5ccccc5O)cc4)CC3)cc2)O1	< 5.00
C[C@@]1(c2ccc(Cl)cc2Cl)OC[C@@H](COc2ccc(N3CCN(c4ccc(NC(=O)c5ccccc5)cc4)CC3)cc2)O1	< 5.00
C[C@]1(c2ccc(Cl)cc2Cl)OC[C@@H](COc2ccc(N3CCN(c4ccc(NC(=O)c5ccoc5)cc4)CC3)cc2)O1	< 5.00
C[C@]1(c2ccc(Cl)cc2Cl)OC[C@@H](COc2ccc(N3CCN(c4ccc(N)cc4)CC3)cc2)O1	6.41
COc1cccc(C(=O)Nc2ccc(N3CCN(c4ccc(OC[C@@H]5CO[C@](C)(c6ccc(Cl)cc6Cl)O5)cc4)CC3)cc2)c1	5.24
C[C@]1(c2ccc(Cl)cc2Cl)OC[C@@H](COc2ccc(N3CCN(c4ccc(NC(=O)c5ccc(O)cc5)cc4)CC3)cc2)O1	5.52
C[C@@]1(c2ccc(Cl)cc2Cl)OC[C@@H](COc2ccc(N3CCN(c4ccc(-n5cn[nH]c5=O)cc4)CC3)cc2)O1	6.85
C[C@]1(c2ccc(Cl)cc2Cl)OC[C@@H](COc2ccc(N3CCN(c4ccc(NC(=O)c5ccsc5)cc4)CC3)cc2)O1	< 5.00
C[C@]1(c2ccc(Cl)cc2Cl)OC[C@@H](COc2ccc(N3CCN(c4ccc([N+](=O)[O-])cc4)CC3)cc2)O1	6.59
C[C@@]1(c2ccc(Cl)cc2Cl)OC[C@@H](COc2ccc(N3CCN(c4ccc(NC(=O)c5ccccn5)cc4)CC3)cc2)O1	< 5.00
C[C@@]1(c2ccc(Cl)cc2Cl)OC[C@@H](COc2ccc(N3CCN(c4ccc(NC(=O)c5ccc6ccccc6c5)cc4)CC3)cc2)O1	< 5.00
C[C@]1(c2ccc(Cl)cc2Cl)OC[C@@H](COc2ccc(N3CCN(c4ccc(NC(=O)c5ccncc5)cc4)CC3)cc2)O1	< 5.00
C[C@@]1(c2ccc(Cl)cc2Cl)OC[C@@H](COc2ccc(N3CCN(c4ccc(NC(=O)c5ccc(O)cc5)cc4)CC3)cc2)O1	< 5.00
C[C@@]1(c2ccc(Cl)cc2Cl)OC[C@@H](COc2ccc(N3CCN(c4ccc(NC(=O)c5ccncc5)cc4)CC3)cc2)O1	< 5.00
C[C@]1(c2ccc(Cl)cc2Cl)OC[C@@H](COc2ccc(N3CCN(c4ccc(NC(=O)c5ccccn5)cc4)CC3)cc2)O1	5.41
C[C@]1(c2ccc(Cl)cc2Cl)OC[C@@H](COc2ccc(N3CCN(c4ccc(-n5cn[nH]c5=O)cc4)CC3)cc2)O1	6.68
C[C@]1(c2ccc(Cl)cc2Cl)OC[C@@H](COc2ccc(N3CCN(c4ccc(NC(=O)c5ccccc5)cc4)CC3)cc2)O1	< 5.00
C[C@]1(c2ccc(Cl)cc2Cl)OC[C@@H](COc2ccc(N3CCN(c4ccc(NC(=O)c5ccc6ccccc6c5)cc4)CC3)cc2)O1	< 5.00

System: Medulloblastoma cell
Assay: Antiproliferative activity against medulloblastoma cells derived from conditional patched knockout mouse after 48 hrs by [3H]-thymidine incorporation assay
Type: functional
Conditions: not given
Outline: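 Cells are MERP medulloblastoma cells isolated from Math1-Cre-ER;Ptcfl/fl mouse tumors and cultured in vitro. Compounds were incubated for 48 h before the growth read-out. GI50 is the mean ± SEM of at least two separate experiments, each run in triplicate.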

SMILES	GI50
C[C@@]1(c2ccc(Cl)cc2Cl)OC[C@@H](COc2ccc(N3CCN(c4ccc(NC(=O)NN)cc4)CC3)cc2)O1	0.5 µM
C[C@]1(c2ccc(Cl)cc2Cl)OC[C@@H](COc2ccc(N3CCN(c4ccc(NC(=O)c5cccc(O)c5)cc4)CC3)cc2)O1	0.35 µM
C[C@@]1(c2ccc(Cl)cc2Cl)OC[C@@H](COc2ccc(N3CCN(c4ccc(NC(=O)c5cccc(O)c5)cc4)CC3)cc2)O1	2.8 µM
C[C@]1(c2ccc(Cl)cc2Cl)OC[C@@H](COc2ccc(N3CCN(c4ccc(NC(=O)c5cccnc5)cc4)CC3)cc2)O1	1.1 µM
C[C@]1(c2ccc(Cl)cc2Cl)OC[C@@H](COc2ccc(N3CCN(c4ccc(NC(=O)NN)cc4)CC3)cc2)O1	2.8 µM
C[C@@]1(c2ccc(Cl)cc2Cl)OC[C@@H](COc2ccc(N3CCN(c4ccc(NC(=O)c5cccnc5)cc4)CC3)cc2)O1	> 10 µM

System: not listed separately
Assay: Kinetic solubility of the compound in PBS at pH 7.4 by UPLC-MS/MS analysis
Type: physicochemical
Conditions: read-out: Kinetic_solubility

SMILES	solubility kinetic
C[C@@]1(c2ccc(Cl)cc2Cl)OC[C@@H](COc2ccc(N3CCN(c4ccc(NC(=O)NN)cc4)CC3)cc2)O1	9.3 nM (≈ 5.32 ng/mL)
C[C@]1(c2ccc(Cl)cc2Cl)OC[C@@H](COc2ccc(N3CCN(c4ccc(NC(=O)c5cccc(O)c5)cc4)CC3)cc2)O1	1.6 nM (≈ 1.02 ng/mL)
C[C@@]1(c2ccc(Cl)cc2Cl)OC[C@@H](COc2ccc(N3CCN(c4ccc(NC(=O)c5cccc(O)c5)cc4)CC3)cc2)O1	1.4 nM (≈ 0.888 ng/mL)
CC(=O)c1cccc(C(=O)Nc2ccc(N3CCN(c4ccc(OC[C@@H]5CO[C@](C)(c6ccc(Cl)cc6Cl)O5)cc4)CC3)cc2)c1	1.4 nM (≈ 0.925 ng/mL)
CC[C@@H](C)n1ncn(-c2ccc(N3CCN(c4ccc(OC[C@@H]5CO[C@](C)(c6ccc(Cl)cc6Cl)O5)cc4)CC3)cc2)c1=O (relative stereo)	800 nM (≈ 511 ng/mL)
C[C@]1(c2ccc(Cl)cc2Cl)OC[C@@H](COc2ccc(N3CCN(c4ccc(NC(=O)c5cccnc5)cc4)CC3)cc2)O1	6.9 nM (≈ 4.27 ng/mL)
CC[C@@H](C)n1ncn(-c2ccc(N3CCN(c4ccc(OC[C@@H]5CO[C@@](C)(c6ccc(Cl)cc6Cl)O5)cc4)CC3)cc2)c1=O (relative stereo)	1560 nM (≈ 996 ng/mL)
C[C@]1(c2ccc(Cl)cc2Cl)OC[C@@H](COc2ccc(N3CCN(c4ccc(NC(=O)NN)cc4)CC3)cc2)O1	1.4 nM (≈ 0.801 ng/mL)
C[C@@]1(c2ccc(Cl)cc2Cl)OC[C@@H](COc2ccc(N3CCN(c4ccc(NC(=O)c5cccnc5)cc4)CC3)cc2)O1	4.2 nM (≈ 2.6 ng/mL)

System: not listed separately
Assay: Half life in human liver microsomes at 1 uM by UPLC-MS/MS analysis
Type: ADME, Microsome
Conditions: not given

SMILES	t1/2
C[C@@]1(c2ccc(Cl)cc2Cl)OC[C@@H](COc2ccc(N3CCN(c4ccc(NC(=O)NN)cc4)CC3)cc2)O1	20.1 min
C[C@]1(c2ccc(Cl)cc2Cl)OC[C@@H](COc2ccc(N3CCN(c4ccc(NC(=O)c5cccc(O)c5)cc4)CC3)cc2)O1	19.9 min
C[C@@]1(c2ccc(Cl)cc2Cl)OC[C@@H](COc2ccc(N3CCN(c4ccc(NC(=O)c5cccc(O)c5)cc4)CC3)cc2)O1	> 231 min
CC(=O)c1cccc(C(=O)Nc2ccc(N3CCN(c4ccc(OC[C@@H]5CO[C@](C)(c6ccc(Cl)cc6Cl)O5)cc4)CC3)cc2)c1	11.4 min
C[C@]1(c2ccc(Cl)cc2Cl)OC[C@@H](COc2ccc(N3CCN(c4ccc(NC(=O)c5cccnc5)cc4)CC3)cc2)O1	8.9 min
C[C@]1(c2ccc(Cl)cc2Cl)OC[C@@H](COc2ccc(N3CCN(c4ccc(NC(=O)NN)cc4)CC3)cc2)O1	11.5 min
C[C@@]1(c2ccc(Cl)cc2Cl)OC[C@@H](COc2ccc(N3CCN(c4ccc(NC(=O)c5cccnc5)cc4)CC3)cc2)O1	59.9 min

System: not listed separately
Assay: Intrinsic clearance in human liver microsomes at 1 uM by UPLC-MS/MS analysis
Type: ADME, Microsome
Conditions: not given

SMILES	CLH
C[C@@]1(c2ccc(Cl)cc2Cl)OC[C@@H](COc2ccc(N3CCN(c4ccc(NC(=O)c5cccc(O)c5)cc4)CC3)cc2)O1	< 3 µL/min/mg

Molecular target: Cytochrome P450 3A4 (Homo sapiens, UniProt P08684)
Assay: Inhibition of CYP3A4 (unknown origin) using midazolam as substrate by UPLC-MS/MS analysis
Type: ADME
Conditions: not given

Sequence of Cytochrome P450 3A4 (P08684 whole entry): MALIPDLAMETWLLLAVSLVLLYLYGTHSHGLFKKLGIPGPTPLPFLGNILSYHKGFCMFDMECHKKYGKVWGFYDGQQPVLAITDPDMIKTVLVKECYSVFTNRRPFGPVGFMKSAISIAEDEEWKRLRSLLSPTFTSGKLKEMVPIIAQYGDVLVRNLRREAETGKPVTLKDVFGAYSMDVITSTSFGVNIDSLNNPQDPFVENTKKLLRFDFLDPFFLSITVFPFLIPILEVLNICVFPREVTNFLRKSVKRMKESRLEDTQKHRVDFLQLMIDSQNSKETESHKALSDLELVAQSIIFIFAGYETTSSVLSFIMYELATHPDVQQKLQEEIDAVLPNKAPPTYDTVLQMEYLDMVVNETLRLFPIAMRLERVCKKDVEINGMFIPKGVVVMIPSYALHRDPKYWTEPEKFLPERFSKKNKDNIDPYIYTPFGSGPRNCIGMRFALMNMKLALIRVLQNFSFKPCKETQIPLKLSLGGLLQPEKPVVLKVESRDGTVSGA

SMILES	IC50
C[C@@]1(c2ccc(Cl)cc2Cl)OC[C@@H](COc2ccc(N3CCN(c4ccc(NC(=O)NN)cc4)CC3)cc2)O1	> 30 µM
C[C@]1(c2ccc(Cl)cc2Cl)OC[C@@H](COc2ccc(N3CCN(c4ccc(NC(=O)c5cccc(O)c5)cc4)CC3)cc2)O1	11.4 µM
C[C@@]1(c2ccc(Cl)cc2Cl)OC[C@@H](COc2ccc(N3CCN(c4ccc(NC(=O)c5cccc(O)c5)cc4)CC3)cc2)O1	> 30 µM
CC(=O)c1cccc(C(=O)Nc2ccc(N3CCN(c4ccc(OC[C@@H]5CO[C@](C)(c6ccc(Cl)cc6Cl)O5)cc4)CC3)cc2)c1	> 30 µM
CC[C@@H](C)n1ncn(-c2ccc(N3CCN(c4ccc(OC[C@@H]5CO[C@](C)(c6ccc(Cl)cc6Cl)O5)cc4)CC3)cc2)c1=O (relative stereo)	> 20 µM
C[C@]1(c2ccc(Cl)cc2Cl)OC[C@@H](COc2ccc(N3CCN(c4ccc(NC(=O)c5cccnc5)cc4)CC3)cc2)O1	> 20 µM
CC[C@@H](C)n1ncn(-c2ccc(N3CCN(c4ccc(OC[C@@H]5CO[C@@](C)(c6ccc(Cl)cc6Cl)O5)cc4)CC3)cc2)c1=O (relative stereo)	1.02 µM
C[C@]1(c2ccc(Cl)cc2Cl)OC[C@@H](COc2ccc(N3CCN(c4ccc(NC(=O)NN)cc4)CC3)cc2)O1	> 30 µM
C[C@@]1(c2ccc(Cl)cc2Cl)OC[C@@H](COc2ccc(N3CCN(c4ccc(NC(=O)c5cccnc5)cc4)CC3)cc2)O1	> 30 µM

Species: Mus musculus
Assay: Antiproliferative activity against mouse ASZ001 cells measured after 48 hrs by MTS/PMS assay
Type: functional, cell-based
Conditions: not given

SMILES	Activity
C[C@]1(c2ccc(Cl)cc2Cl)OC[C@@H](COc2ccc(N3CCN(c4ccc(NC(=O)c5cccc(O)c5)cc4)CC3)cc2)O1	Active
CC(=O)c1cccc(C(=O)Nc2ccc(N3CCN(c4ccc(OC[C@@H]5CO[C@](C)(c6ccc(Cl)cc6Cl)O5)cc4)CC3)cc2)c1	Active
